One assay deals with L1210. Put plainly: Concentration required for 50% inhibition of cell growth of L1210 leukemic cell lines in mouse. It is filed as functional, cell-based. The essentials:
(§1)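 MTT growth assay: each tumor cell line seeded at 1 × 10^4 cells/well and incubated with or without test compound for 72 h. MTT was then added and OD at 570 nm was read. % inhibition = [1 − OD(sample well)/OD(control well)] × 100. IC50 is the concentration in μg/mL giving 50% inhibition of cell growth.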

Assay [1] has as its system KATO III stomach cancer cell line. The experiment in a line: Concentration required for 50% inhibition of human […] carcinoma KATO III solid cell lines. It is filed as functional, cell-based. In short, it runs like this:
as §1

The subject of the next assay is U-937. Put plainly: Concentration required for 50% inhibition of cell growth of U937 leukemic cell lines in human. The class given is functional, cell-based. In short, it runs like this: as §1
A further assay has as its system HL-60. The experiment in a line: Concentration required for 50% inhibition of cell growth of HL60 leukemic cell lines in human. The class given is functional, cell-based. In short, it runs like this: as §1
The test system of another assay is PC10. The experiment in a line: Concentration required for 50% inhibition of human lung squamous cell carcinoma PC10 solid cell lines. It is filed as functional, cell-based. The essentials: as §1
The next assay concerns TE-2. Put plainly: Concentration required for 50% inhibition of human […] squamous cell carcinoma TE2 solid cell lines. The class given is functional, cell-based. In short, it runs like this:
as §1

For a further assay, the system named is PC-14. The experiment in a line: Concentration required for 50% inhibition of human lung squamous cell carcinoma PC14 solid cell lines. The class given is functional, cell-based. The essentials: as §1
A further assay deals with T-24. Put plainly: Concentration required for 50% inhibition of human bladder transitional-cell carcinoma T24 solid cell lines.
In a further assay the test system is SW480. The experiment in a line: Concentration required for 50% inhibition of human […] carcinoma SW 480 solid cell lines. The class given is functional, cell-based. In short, it runs like this: as §1
In the next assay the test system is K562. Put plainly: Concentration required for 50% inhibition of cell growth of K562 leukemic cell lines in human. It is filed as functional, cell-based. In short, it runs like this:
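Tumour cells seeded at 1 × 10^4/well were grown with or without test compound for 72 h. MTT was then added and OD at 570 nm read. % inhibition = [1 − OD(sample)/OD(control)] × 100. IC50 is the concentration in μg/mL giving 50% growth inhibition.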

For another assay, the system named is CCRF-CEM. Put plainly: Concentration required for 50% inhibition of cell growth of CCRF CEM leukemic cell lines in human. The class given is functional, cell-based. The essentials: as §1
Another assay concerns MOLT-4. Put plainly: Concentration required for 50% inhibition of cell growth of MOLT-4 leukemic cell lines in human. It is filed as functional, cell-based. The essentials:
as §1

As usually defined, the IC50 is the concentration needed to halve the response being measured. Read a low IC50 as greater potency in that assay.

In brackets after ≈: the same amount, converted by molar mass.

In turn, `C[C@@H]1[C@H](O)[C@@H](CO)O[C@H]1n1ccc(N)nc1=O` gave an IC50 in the assay on L1210 of 40 µg/mL (≈ 166 µM).
Regarding `Nc1ccn([C@@H]2O[C@H](CO)[C@@H](O)[C@@H]2O)c(=O)n1` [CYTARABINE], the IC50 is above 100 µg/mL in assay [1]; 0.31 µg/mL (≈ 1.27 µM) with U-937; above 0.1 µg/mL in the assay on HL-60; above 100 µg/mL in the assay with PC10; above 100 µg/mL in the assay on TE-2; above 100 µg/mL with PC-14. Moreover, the IC50 in the assay with T-24 and with SW480 was above 100 µg/mL in each case.
Consider `Cc1cn([C@@H]2O[C@H](CO)C(O)[C@H]2C)c(=O)[nH]c1=O` (some centres not stated), for which it took 32 µg/mL (≈ 125 µM) to reach half-maximal inhibition in the assay on L1210 (IC50).
Still for that read-out and setting: for `C[C@@]1(O)[C@H](O)[C@@H](CO)O[C@H]1n1ccc(N)nc1=O` the value was 12 µg/mL (≈ 46.6 µM); for `C[C@]1(O)[C@H](O)[C@@H](CO)O[C@H]1n1ccc(N)nc1=O`, above 100 µg/mL.
Same read-out and setting: for `CC[C@@H]1C(O)[C@@H](CO)O[C@H]1n1ccc(N)nc1=O` (some centres not stated) the value was above 100 µg/mL.
In the case of `O=c1[nH]cc(F)c(=O)[nH]1` [FLUOROURACIL], the IC50 in the assay with PC10 was above 100 µg/mL; with K562, 3.8 µg/mL (≈ 29.2 µM).
With `C[C@H]1[C@H](O)[C@@H](CO)O[C@H]1n1ccc(N)nc1=O`, the concentration for half-maximal inhibition (IC50) in [1] is above 100 µg/mL; in the assay with L1210, 0.26 µg/mL (≈ 1.08 µM); in the assay on U-937, 0.38 µg/mL (≈ 1.58 µM); in the assay with HL-60 it was 0.65 µg/mL (≈ 2.69 µM); in the assay on PC10, 81.8 µg/mL (≈ 339 µM); with K562, 2.2 µg/mL (≈ 9.12 µM). The IC50 in the assay with TE-2 was above 100 µg/mL; in the assay with PC-14 it was above 100 µg/mL; in the assay with T-24, 1.1 µg/mL (≈ 4.56 µM); in the assay with SW480, above 100 µg/mL; in the assay on CCRF-CEM, 0.15 µg/mL (≈ 0.622 µM); in the assay with MOLT-4, 0.032 µg/mL (≈ 0.133 µM).
